What was measured:
[1] = tested on: K562; assay: Cytotoxicity against human K562 cells after 72 hrs by MTT assay; assay type: functional, cell-based; settings: K562, 72 h
Procedure, shortened: (§1)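 Cells are exposed to compound for 72 h, and viability is then read by MTT assay. IC50 is reported as the mean of 3 independent measurements with SD. hFB-hTERT6 is a non-malignant human skin fibroblast line.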

[2] = tested on: HCT-116; assay: Cytotoxicity against human HCT116 cells after 72 hrs by MTT assay; assay type: functional, cell-based; settings: HCT-116, 72 h; procedure, shortened: as §1
[3] = tested on: Streptomyces fradiae; assay: Antibacterial activity against Streptomyces fradiae ATCC 19609 at 0.1 nmol/disk after 24 hrs; assay type: functional
Procedure, shortened: (§2)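 Disk diffusion assay. Streptomyces fradiae spores are mixed into MG soft agar (0.7% agar, pH 7.5) and poured over MG agar plates (2% agar), 10⁷ spores per dish. After the agar sets, paper disks impregnated with compound are placed on the plates. Plates are incubated 24 h at 28 °C, and the diameter of the growth-inhibition halo around each disk is measured.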

[4] = tested on: Streptomyces fradiae; assay: Antibacterial activity against Streptomyces fradiae ATCC 19609 at 1 nmol/disk after 24 hrs; assay type: functional; procedure, shortened: as §2
[5] = Cytotoxicity against human hFB-hTERT6 cells after 72 hrs by MTT assay; assay type: cell-based; settings: hFB-hTERT6, 72 h; procedure, shortened: as §1
[6] = tested on: Streptomyces fradiae; assay: Antibacterial activity against Streptomyces fradiae ATCC 19609 at 10 nmol/disk after 24 hrs; assay type: functional; procedure, shortened: as §2
[7] = tested on: Streptomyces fradiae; assay: Antibacterial activity against Streptomyces fradiae ATCC 19609 at 100 nmol/disk after 24 hrs; assay type: functional; procedure, shortened: as §2
[8] = tested on: Streptomyces fradiae; assay: Antibacterial activity against Streptomyces fradiae ATCC 19609 at 0.001 nmol/disk after 24 hrs; assay type: functional
Procedure, shortened: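 Disk diffusion on S. fradiae: spore suspension mixed into MG soft agar (0.7%), pH 7.5, poured over MG agar (2%) at 10⁷ spores per dish; after solidification, paper disks carrying test compound laid on lawn; grown 24 h at 28 °C; growth-inhibition halo diameter around disks measured.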

With `CC[C@H]1/C=C/C=C/C[C@@H](C)[C@H](O)[C@@](C)(O)C(=O)[C@@H](C)[C@H](O)[C@@H](C)C(=O)[C@@H](C)[C@H](O)[C@@H](C)/C=C/C(=O)O[C@@H]2[C@H](C)[C@H](CC1)O[C@]1(CC[C@H](C)[C@H](C[C@@H](C)OS(C)(=O)=O)O1)[C@H]2C` the IC50 [1] was 5800 nM, the IC50 [2] was 6400 nM and the “diameter of the inhibition zone (DIZ)” value [3] was 9.5 mm.

In the case of `CC[C@H]1/C=C/C=C/C[C@@H](C)[C@H](O)[C@@](C)(O)C(=O)[C@@H](C)[C@H](O)[C@@H](C)C(=O)[C@@H](C)[C@H](O)[C@@H](C)/C=C/C(=O)O[C@@H]2[C@H](C)[C@H](CC1)O[C@]1(CC[C@H](C)[C@H](C[C@H](C)N=[N+]=[N-])O1)[C@H]2C`, the IC50 [1] is reported as 140 nM, the “diameter of the inhibition zone (DIZ)” value [4] is reported as 7.5 mm and the IC50 [5] is reported as 1900 nM. For the same molecule, the IC50 [2] was 200 nM.

In the case of `CC[C@H]1/C=C/C=C/C[C@@H](C)[C@H](O)[C@@](C)(O)C(=O)[C@@H](C)[C@H](O)[C@@H](C)C(=O)[C@@H](C)[C@H](O)[C@@H](C)/C=C/C(=O)O[C@@H]2[C@H](C)[C@H](CC1)O[C@]1(CC[C@H](C)[C@H](C[C@H](C)n3cc(-c4ccccc4)nn3)O1)[C@H]2C`, the IC50 [1] is reported as 150 nM, the IC50 [5] is reported as 3000 nM and the “diameter of the inhibition zone (DIZ)” value [3] is reported as 7.5 mm.

In the case of `CC[C@H]1/C=C/C=C/C[C@@H](C)[C@H](O)[C@@](C)(O)C(=O)[C@@H](C)[C@H](O)[C@@H](C)C(=O)[C@@H](C)[C@H](O)[C@@H](C)/C=C/C(=O)O[C@@H]2[C@H](C)[C@H](CC1)O[C@]1(CC[C@H](C)[C@H](C[C@H](C)n3cc(C(=O)OC)nn3)O1)[C@H]2C`, the “diameter of the inhibition zone (DIZ)” value [6] is reported as 8 mm, the IC50 [1] is reported as 150 nM and the IC50 [5] is reported as 2000 nM.

With `CC[C@H]1/C=C/C=C/C[C@@H](C)[C@H](O)[C@@](C)(O)C(=O)[C@@H](C)[C@H](O)[C@@H](C)C(=O)[C@@H](C)[C@H](O)[C@@H](C)/C=C/C(=O)O[C@@H]2[C@H](C)[C@H](CC1)O[C@]1(CC[C@H](C)[C@H](C[C@H](C)n3cc(C(=O)O)nn3)O1)[C@H]2C` the IC50 [1] was > 12500 nM, the “diameter of the inhibition zone (DIZ)” value [7] was 8 mm and the IC50 [5] was > 50000 nM.

For `CC[C@H]1/C=C/C=C/C[C@@H](C)[C@H](O)[C@@](C)(O)C(=O)[C@@H](C)[C@H](O)[C@@H](C)C(=O)[C@@H](C)[C@H](O)[C@@H](C)/C=C/C(=O)O[C@@H]2[C@H](C)[C@H](CC1)O[C@]1(CC[C@H](C)[C@H](C[C@H](C)n3cc(C(=O)NCCN(C)C)nn3)O1)[C@H]2C`, the IC50 [1] was 220 nM, the “diameter of the inhibition zone (DIZ)” value [4] was 8 mm and the IC50 [5] was 2000 nM. It also gave an IC50 [2] of 700 nM.

Work on `CC[C@@H]1/C=C/C=C/C[C@H](C)[C@H](O)[C@](C)(O)C(=O)[C@H](C)[C@@H](O)[C@H](C)C(=O)[C@H](C)[C@@H](O)[C@H](C)/C=C/C(=O)O[C@H]2[C@@H](C)[C@@H](CC1)O[C@@]1(CC[C@@H](C)[C@@H](C[C@H](C)O)O1)[C@@H]2C` [OLIGOMYCIN A] yielded an IC50 [1] of 160 nM, an IC50 [5] of 7500 nM and an IC50 [2] of 1000 nM. For the same molecule, the “diameter of the inhibition zone (DIZ)” value [8] was 10 mm.

Reference: ChEMBL document CHEMBL2384900, “Synthesis and cytotoxicity of oligomycin A derivatives modified in the side chain” (Bioorg Med Chem, 2013)
